Bioassay records from PubChem BioAssay.
Rows were chosen to be rich in hits. Some 1.8% of all compounds tested hit in one or more screens of this group.
NPY Y1 blocker: NPY-Y1 receptor antagonists, primary screen, cell-based; HEK293-CNG Y1 cells, membrane potential fluorescence; NPY at EC95, then isoproterenol; actives 1% (n = 200,000); AID 1040, 2008; inhibition, % at 3.6 µM;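 active = inhibition above the campaign mean inhibition of all tested compounds plus 3 SD, cut at about 20% in these data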
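Test system – HEK293 Y1/CNG channel cell line · Also added – NPY agonist 25 nM, then isoproterenol 1 µM plus Ro 20-1724 25 µM · Compound dosing – one concentration, 3.6 µM, in 0.4% DMSO · Schedule – compound incubation 1 h at room temperature, readout 45 min post-stimulation · Technique – fluorescence, membrane potential probe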
NPY-Y2 antag: NPY-Y2 receptor antagonists, primary screen, cell-based; NPY-Y2 expressing cells, antagonist mode; inhibition, % at 2.7 µM; actives 0.99% (n = 140,000); AID 793, 2007; Neuropeptide Y receptor type 2 (Homo sapiens), P49146; in the data active = inhibition above about 17%
Target sequence (P49146 whole entry, looked up): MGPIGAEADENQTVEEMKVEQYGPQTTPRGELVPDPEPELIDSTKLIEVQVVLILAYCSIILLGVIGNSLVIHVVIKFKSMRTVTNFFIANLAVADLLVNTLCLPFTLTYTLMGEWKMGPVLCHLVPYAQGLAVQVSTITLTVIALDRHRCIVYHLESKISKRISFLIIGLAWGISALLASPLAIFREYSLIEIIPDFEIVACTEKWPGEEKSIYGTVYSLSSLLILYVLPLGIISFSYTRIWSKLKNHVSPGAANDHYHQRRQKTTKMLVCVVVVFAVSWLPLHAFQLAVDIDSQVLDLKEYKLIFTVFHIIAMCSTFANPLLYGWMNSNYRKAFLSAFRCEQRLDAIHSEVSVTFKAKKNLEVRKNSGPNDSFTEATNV
NPY1 pot ag: NPY-Y1 receptor potentiators or agonists, primary screen, cell-based | activation, % at 3.6 µM | actives 0.37% (n = 220,000) | AID 1304, 2008 | Neuropeptide Y receptor type 1 (Homo sapiens), P25929 | NPY-Y1 expressing cells, potentiator/agonist activation; in the data active = activation above about 33%, passing the limit was not always enough;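 note: cells stimulated with NPY at EC10 then isoproterenol at EC100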
NPY-Y2 PAM-ag: NPY-Y2 potentiators or agonists, primary screen, cell-based. cells expressing NPY-Y2, potentiator/agonist read-out. activation, % at 3.6 µM. actives 0.45% (n = 220,000). AID 1359, 2008; in the data active = activation above about 27%;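 note: cells stimulated with NPY near EC25 plus isoproterenol at EC100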
NPY-Y1 antag ct: NPY-Y1 receptor antagonists, selectivity check, counter-screen for NPY-Y2 antagonist project, cell-based; inhibition, % at 3.6 µM; cell-based NPY-Y1 antagonism counterscreen; actives 19% (n = 710); shares compounds with NPY-Y2 antag; in the data active = inhibition above about 20%;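 note: cells challenged with NPY then isoproterenol with cAMP sensed through a CNG channel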
NPY2 antag conf: NPY-Y2 receptor antagonists, retest of hits, confirmation, HEK293-CNG cells, membrane potential fluorescence, triplicate; HEK293 NPY-Y2 CNG channel; shares compounds with NPY-Y2 antag; inhibition, % at 2.8 µM; actives 32% (n = 710); AID 1257, 2008;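 active = mean inhibition of triplicate wells above the hit cutoff set in the primary screen, cut at about 17% in these data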
Each line names hits and unclear results; the compound was inactive in the other large screens (follow-up assays come after a bar, where shown).

CCOC(=O)c1c(C)oc2ccc(NS(=O)(=O)c3ccc4c5c(cccc35)C(=O)N4)cc12	NPY-Y2 antag 27 | NPY-Y1 antag ct inactive | NPY2 antag conf inactive
CCOC(=O)c1c(NC(=O)CSc2nnc(C)s2)sc2c1CCC(C)C2 (stereo unspecified)	NPY-Y2 antag 23 | NPY-Y1 antag ct 25 | NPY2 antag conf inactive
CC/C(=N\OC(=O)c1ccc(OC(C)C)cc1)c1ccc(C)cc1	NPY-Y2 antag 20.1 | NPY-Y1 antag ct inactive | NPY2 antag conf inactive
CC(Sc1ccc(Cl)cc1)C(=O)Nc1ccccc1-c1ccccc1 (stereo unspecified)	NPY-Y2 antag 20 | NPY-Y1 antag ct inactive | NPY2 antag conf 25
COc1cccc(-c2cc(C(=O)Nc3ccc([N+](=O)[O-])cn3)c3ccccc3n2)c1	NPY-Y2 antag 26 | NPY-Y1 antag ct 37 | NPY2 antag conf 52
Cc1cc2ncn(C(=O)c3c(-c4ccccc4)noc3C)c2cc1C	NPY-Y2 antag 20 | NPY-Y1 antag ct inactive | NPY2 antag conf inactive
COC(=O)c1ccc(OCC(=O)c2ccc(C)c(C)c2)cc1	NPY-Y2 antag 25.9 | NPY-Y1 antag ct inactive | NPY2 antag conf inactive
Cc1c(C(c2ccccc2O)c2c(C)n(C)n(-c3ccccc3)c2=O)c(=O)n(-c2ccccc2)n1C	none (no result: NPY-Y2 antag)
Cc1ccccc1NC(=O)Cn1nnc2c(cnn2-c2ccc(F)cc2)c1=O	NPY-Y2 antag 24 | NPY-Y1 antag ct inactive | NPY2 antag conf inactive
COc1ccc(C(=O)Nc2cccc(OC(=O)c3ccc(C)c(C)c3)c2)cc1	NPY-Y2 antag 17.2 | NPY-Y1 antag ct 23.3 | NPY2 antag conf 23.0
CCOC(=O)c1sc2nc(CN3CCN(c4cccc(C(F)(F)F)c4)CC3)[nH]c(=O)c2c1C	none
Cc1ccc(C(=O)Nc2cc(Cl)ccc2N2CCCCC2)s1	none
C/C=C(/C)C(=O)O[C@@H]1c2c(ccc3ccc(=O)oc23)O[C@@H]1C(C)(C)OC(=O)/C(C)=C\C	NPY-Y2 antag 19 | NPY-Y1 antag ct inactive | NPY2 antag conf 32
O=C(NC(c1ccccc1)c1ccccc1)C1(c2cccs2)CCOCC1	NPY-Y2 antag 17.6 | NPY-Y1 antag ct inactive | NPY2 antag conf inactive
COc1ccc(Cl)cc1NC(=O)c1c(-c2ccccc2)noc1C	NPY-Y2 antag 24.8 | NPY-Y1 antag ct inactive | NPY2 antag conf inactive
Cc1cccc(Nc2nc(NCc3ccco3)c3ccccc3n2)c1	NPY-Y2 antag 26.6 | NPY-Y1 antag ct 22.1 | NPY2 antag conf 20.0
COc1ccc(C/C(C)=N\NC(=O)c2cn(C)c3ccccc23)cc1OC	none (no result: NPY Y1 blocker, NPY-Y2 antag)
CC1CCCN(C(=O)CSc2nnc(-c3c[nH]c4ccccc34)o2)C1 (stereo unspecified)	NPY-Y2 antag 23 | NPY-Y1 antag ct inactive | NPY2 antag conf inactive
Cc1ccn(C(=O)c2ccc(NC(=O)CC(C)C)cc2)n1	none (no result: NPY-Y2 antag)
CCN(CC)P(=O)(Nc1ccccc1Br)c1ccc(N(C)C)cc1NC(=O)c1ccco1 (stereo unspecified)	none (no result: NPY-Y2 antag)
O=C(CCc1nc(-c2ccccc2)c(-c2ccccc2)o1)OCc1ccc(Br)cc1	NPY-Y2 antag 18 | NPY-Y1 antag ct inactive | NPY2 antag conf 20
COc1cc(/C=N/n2cnnc2)ccc1OCc1ccccc1	none
O=C(Nc1ccc(N2CCN(C(=O)c3ccccc3F)CC2)cc1)c1ncn[nH]1	none (no result: NPY-Y2 antag)
CS(=O)(=O)c1ccc2nc(NC(=O)c3ccc(N4C(=O)CCC4=O)cc3)sc2c1	none (no result: NPY Y1 blocker, NPY-Y2 antag)
COC(=O)c1ccc(CN2CCN(CCc3ccccc3)C(CCO)C2)cc1 (stereo unspecified)	none (no result: NPY-Y2 antag)
CCOC(=O)/C(=C/Nc1ccc(F)c(F)c1)[N+](=O)[O-]	none (no result: NPY Y1 blocker, NPY-Y2 antag)
Cc1ccccc1NC(=O)c1cccc2nc3ccccc3nc12	NPY-Y2 antag 19 | NPY-Y1 antag ct inactive | NPY2 antag conf inactive
Cc1ccc(OC(=O)c2cc(C)nn2C(C)(C)C)cc1	none (no result: NPY Y1 blocker, NPY-Y2 antag)
CC(C)COc1ccc(C(=O)OC2CC(C)(C)OCC2CN(C)C)cc1 (stereo unspecified)	NPY-Y2 antag 23.7 | NPY-Y1 antag ct inactive | NPY2 antag conf 30.5
CCOC(=O)c1c(-c2ccc(C)o2)csc1NC(=O)CSc1nnc(C)s1	NPY-Y2 antag 18 | NPY-Y1 antag ct inactive | NPY2 antag conf inactive
CCN(CC)S(=O)(=O)c1ccc(/C=C/C(=O)Nc2ccc(Br)cc2F)cc1	NPY-Y2 antag 17 | NPY-Y1 antag ct 29 | NPY2 antag conf 17
FC(F)(F)c1nnc2n1N=C(c1cccs1)CS2	none (no result: NPY-Y2 antag)
COc1cc(Cl)c(C)cc1NC(=S)NN	none (no result: NPY-Y2 antag)
CC(Sc1nc(NCc2ccccc2)nc(N(C)C)n1)C(=O)Nc1ccccc1 (stereo unspecified)	none
CC(=O)c1ccc(NC(=S)Nc2cccc(Cl)c2C)cc1	none (no result: NPY-Y2 antag)
COc1cc(OC)c(/C=N/NC(=O)Cn2nc([N+](=O)[O-])cc2C)c(OC)c1	none (no result: NPY Y1 blocker, NPY-Y2 antag)
COc1ccc(-c2n[nH]c3c2C(c2ccc(OC)c(OC)c2)N(c2ccccc2)C3=O)cc1 (stereo unspecified)	NPY-Y2 antag 27 | NPY-Y1 antag ct inactive | NPY2 antag conf 38
O=C(CN1C(=O)NC2(CCCC2)C1=O)OCc1cc(=O)n2cc(Br)ccc2n1	none (no result: NPY Y1 blocker, NPY-Y2 antag)
Cn1c(-c2ccc3c(c2)OCO3)cnc1NCc1ccccc1	none
CC(=O)c1ccc(-n2c(=O)[nH]c(=O)c3c(N)c(C(=O)c4ccc(Cl)cc4)sc32)cc1	none (no result: NPY Y1 blocker, NPY-Y2 antag)
CCOC(=O)c1c(NC(=O)C2C3C=CC(CC3)C2C(=O)O)sc(C)c1C (stereo unspecified)	NPY-Y2 antag 18.4 | NPY-Y1 antag ct inactive | NPY2 antag conf inactive
COc1ccc(N(CC(=O)NCCC2=CCCCC2)S(=O)(=O)c2ccc(C)cc2)cc1OC	none (no result: NPY-Y2 antag)
CN(C)CC1CCCCC1OC(=O)c1ccc(Br)cc1 (stereo unspecified)	none (no result: NPY-Y2 antag)
COCCn1c(=S)[nH]c2cc(C(=O)NCC3CCCO3)ccc2c1=O (stereo unspecified)	none
CCOC(=O)c1c(NC(=O)CSc2nnc(C)c(=O)[nH]2)sc2c1CCCC2	none
Cc1ccc(NC(=S)NCc2ccc3c(c2)OCO3)cc1C	NPY-Y2 antag 18 | NPY-Y1 antag ct inactive | NPY2 antag conf 18
CN(NC(=O)c1ccccc1F)c1ncccc1[N+](=O)[O-]	none (no result: NPY Y1 blocker, NPY-Y2 antag)
CC(CC(=O)O)CC(=O)Nc1nncs1 (stereo unspecified)	none (no result: NPY Y1 blocker, NPY-Y2 antag)
O=C(CSc1nncc2ccccc12)N1CCCCC1	none (no result: NPY-Y2 antag)
Cc1ccc(OCCNC(=O)/C=C/c2ccc([N+](=O)[O-])cc2)cc1C	NPY-Y2 antag 18 | NPY-Y1 antag ct inactive | NPY2 antag conf inactive
N#Cc1nc(COc2ccc(Cl)cc2)oc1N1CCCCCC1	NPY-Y2 antag 17 | NPY-Y1 antag ct inactive | NPY2 antag conf 18
CCc1cccc(N(C(=O)c2csnn2)C(C(=O)NC(C)(C)C)c2ccccn2)c1 (stereo unspecified)	none (no result: NPY-Y2 antag)
